Active and inactive are the calls of the source. No cut-off for these calls is given here.
What was measured:
[1] = test system: Vesicular stomatitis virus; assay: Antiviral activity against Vesicular stomatitis virus infected in human cervix carcinoma cells assessed as inhibition of virus-induced cytopathic effect at 0.32 to 100 uM; assay type: functional, organism-based
Summary of the method: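 Confluent human cervix carcinoma (HeLa) cultures received 100 CCID50 of VSV together with the compound at 100, 40, 8, 1.6 or 0.32 μM. Cytopathicity was read at the point of full CPE in infected, untreated control wells.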

Sindbis virus = assay: Antiviral activity against Sindbis virus infected in african green monkey Vero cells assessed as inhibition of virus-induced cytopathic effect at 0.32 to 100 uM; assay type: functional, organism-based
Summary of the method: (§1)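 Confluent cell cultures were infected with 100 CCID50 of virus in the presence of test compound at 100, 40, 8, 1.6 and 0.32 μM. Cytopathic effect was scored once it was complete in untreated infected controls.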

Felid alphaherpesvirus 1 = assay: Antiviral activity against Feline herpesvirus infected in feline CRFK cells assessed as inhibition of virus-induced cytopathic effect at 0.32 to 100 uM; assay type: functional, organism-based; summary of the method: as §1
[2] = test system: Human immunodeficiency virus 1; assay: Antiviral activity against HIV1 3B infected in human CEM cells assessed as inhibition of virus-induced CEM giant cell formation at 0.32 to 100 uM after 4 days; assay type: functional, organism-based; conditions: CCRF-CEM
Summary of the method: (§2)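 CEM cells (~3 × 10^5 cells/cm³) exposed to 100 CCID50/ml of virus and seeded into wells holding compound dilutions. Incubated 4 days at 37 °C, then giant cell formation examined microscopically.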

[3] = test system: Vesicular stomatitis virus; assay: Antiviral activity against VSV infected in human lung fibroblast assessed as inhibition of virus-induced cytopathic effect at 0.32 to 100 uM; assay type: functional, organism-based
MCF7 = assay: Cytostatic activity against human MCF7 cells after 72 hrs by MTT assay; assay type: functional, cell-based; conditions: MCF7, 72 h
Summary of the method: (§3)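 Monolayers in DMEM with 10% FBS, 2 mM L-glutamine and penicillin/streptomycin, 37 °C, 5% CO2. Seeded at 1–3 × 10^4 cells/ml, then compound added in tenfold dilutions (10⁻⁸–10⁻⁴ M) for 72 h. MTT read at 570 nm; percent growth taken against time-zero and untreated controls. IC50 by linear regression; quadruplicate, at least two experiments.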

Influenza A virus [4] = assay: Antiviral activity against Influenza A virus H3N2 infected in MDCK cells assessed as inhibition of virus-induced cytopathic effect at 0.32 to 100 uM; assay type: functional, organism-based
Summary of the method: (§4)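 Confluent MDCK monolayers were infected in the presence of the compound at 100, 40, 8, 1.6 and 0.32 μM. Viral cytopathicity was scored once it was complete in untreated infected control cultures.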

Glycine max = assay: Inhibition of soybean LOX assessed as conversion of sodium linoleate to 13- hydroperoxylinoleic acid at 100 uM
[5] = Antioxidant activity assessed as inhibition of AAPH-induced linoleic acid lipid peroxidation by measuring conjugated diene hydroperoxide level; assay type: functional; set-up: concentration or dose not given beside the values; conditions: dose or concentration not given here
Summary of the method: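 Linoleic acid sodium salt (10 μL of 16 mM) in 0.05 M phosphate buffer pH 7.4 at 37 °C. Oxidation started under air with 50 μL of 40 mM AAPH. Conjugated diene hydroperoxide formation followed as absorbance rise at 234 nm; control contains the same DMSO level. At least triplicate.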

HCT-116 = assay: Cytostatic activity against human HCT116 cells after 72 hrs by MTT assay; assay type: functional, cell-based; conditions: HCT-116, 72 h; summary of the method: as §3
Feline coronavirus = assay: Antiviral activity against Feline coronavirus infected in feline CRFK cells assessed as inhibition of virus-induced cytopathic effect at 0.32 to 100 uM; assay type: functional, organism-based; summary of the method: as §1
Influenza A virus [6] = assay: Antiviral activity against Influenza A virus H1N1 infected in MDCK cells assessed as inhibition of virus-induced cytopathic effect at 0.32 to 100 uM; assay type: functional, organism-based; summary of the method: as §4
Human respirovirus 3 = assay: Antiviral activity against Parainfluenza virus 3 infected in african green monkey Vero cells assessed as inhibition of virus-induced cytopathic effect at 0.32 to 100 uM; assay type: functional, organism-based; summary of the method: as §1
Influenza B virus = assay: Antiviral activity against Influenza B virus infected in MDCK cells assessed as inhibition of virus-induced cytopathic effect at 0.32 to 100 uM; assay type: functional, organism-based; summary of the method: as §4
Coxsackievirus B4 [7] = assay: Antiviral activity against Coxsackievirus B4 infected in african green monkey Vero cells assessed as inhibition of virus-induced cytopathic effect at 0.32 to 100 uM; assay type: functional, organism-based; summary of the method: as §1
L1210 = assay: Cytostatic activity against mouse L1210 cells after 2 days by coulter counter analysis; assay type: functional, cell-based; conditions: L1210, 48 h
Summary of the method: (§5)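 300,000–500,000 cells/ml mixed 1:1 with compound dilutions and incubated at 37 °C for 2 days (L1210) or 3 days (CEM, HeLa). Cell number counted with a Coulter counter; HeLa trypsinized before counting.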

Coxsackievirus B4 [8] = assay: Antiviral activity against Coxsackievirus B4 infected in human cervix carcinoma cells assessed as inhibition of virus-induced cytopathic effect at 0.32 to 100 uM; assay type: functional, organism-based; summary of the method: as §1
[9] = test system: Radical scavenging activity; assay: Antioxidant activity assessed as DPPH free radical scavenging activity at 100 uM after 60 mins by spectrophotometric analysis; assay type: functional
Summary of the method: (§6)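 0.05 mM DPPH in absolute ethanol mixed with an equal volume of compound in DMSO (final 100 μM). Shaken and left 20 or 60 min, then absorbance read at 517 nm and percent activity calculated. Three replicates, averaged.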

Vaccinia virus = assay: Antiviral activity against Vaccinia virus infected in human lung fibroblast assessed as inhibition of virus-induced cytopathic effect at 0.32 to 100 uM; assay type: functional, organism-based; conditions: Orthopoxvirus vaccinia
[10] = test system: Mammalian orthoreovirus 1; assay: Antiviral activity against Reovirus-1 infected in african green monkey Vero cells assessed as inhibition of virus-induced cytopathic effect at 0.32 to 100 uM; assay type: functional, organism-based; summary of the method: as §1
HeLa = assay: Cytostatic activity against human HeLa cells after 3 days by coulter counter analysis; assay type: functional, cell-based; conditions: 72 h; summary of the method: as §5
Punta Toro virus = assay: Antiviral activity against Punta Toro virus infected in african green monkey Vero cells assessed as inhibition of virus-induced cytopathic effect at 0.32 to 100 uM; assay type: functional, organism-based; summary of the method: as §1
Human alphaherpesvirus 1 = assay: Antiviral activity against HSV1 KOS infected in human lung fibroblast assessed as inhibition of virus-induced cytopathic effect at 0.32 to 100 uM; assay type: functional, organism-based; summary of the method: as §1
[11] = test system: Respiratory syncytial virus; assay: Antiviral activity against RSV infected in human cervix carcinoma cells assessed as inhibition of virus-induced cytopathic effect at 0.32 to 100 uM; assay type: functional, organism-based; summary of the method: as §1
NCI-H460 = assay: Cytostatic activity against human NCI-H460 cells after 72 hrs by MTT assay; assay type: functional, cell-based; conditions: NCI-H460, 72 h; summary of the method: as §3
Human alphaherpesvirus 2 = assay: Antiviral activity against HSV2 G infected in human lung fibroblast assessed as inhibition of virus-induced cytopathic effect at 0.32 to 100 uM; assay type: functional, organism-based; conditions: strain G; summary of the method: as §1
[12] = test system: Human immunodeficiency virus 2; assay: Antiviral activity against HIV2 ROD infected in human CEM cells assessed as inhibition of virus-induced CEM giant cell formation at 0.32 to 100 uM after 4 days; assay type: functional, organism-based; conditions: ISOLATE ROD, CCRF-CEM; summary of the method: as §2
[13] = test system: Radical scavenging activity; assay: Antioxidant activity assessed as DPPH free radical scavenging activity at 100 uM after 20 mins by spectrophotometric analysis; assay type: functional; summary of the method: as §6
CCRF-CEM = assay: Cytostatic activity against human CEM cells after 3 days by coulter counter analysis; assay type: functional, cell-based; conditions: 72 h; summary of the method: as §5

SMILES	inhibition [1]	inhibition (Sindbis virus)	inhibition (Felid alphaherpesvirus 1)	inhibition [2]	inhibition [3]	IC50 (MCF7) [µM]	inhibition (Influenza A virus [4])	inhibition (Glycine max)	inhibition [5] [%]	IC50 (HCT-116) [µM]	inhibition (Feline coronavirus)	inhibition (Influenza A virus [6])	inhibition (Human respirovirus 3)	inhibition (Influenza B virus)	inhibition (Coxsackievirus B4 [7])	IC50 (L1210) [µM]	inhibition (Coxsackievirus B4 [8])	Activity [9]	inhibition (Vaccinia virus)	inhibition [10]	other results
CC(C(=O)NNC(=O)NO)c1cccc(Cc2ccccc2)c1 (stereo unspecified)	inactive	inactive	inactive	inactive	inactive	> 100	inactive	8%	8	> 100	inactive	inactive	inactive	inactive	inactive	113	inactive	59%	inactive	inactive	IC50 (HeLa): 176 µM; inhibition (Punta Toro virus): inactive; inhibition (Human alphaherpesvirus 1): inactive; inhibition [11]: inactive; IC50 (NCI-H460): > 100 µM; inhibition (Human alphaherpesvirus 2): inactive; inhibition [12]: inactive; Activity [13]: 36%; IC50 (CCRF-CEM): 155 µM
CC(C(=O)NN)c1cccc(Cc2ccccc2)c1 (stereo unspecified)	inactive	inactive	inactive	inactive	inactive	> 100	inactive	10%	6	> 100	inactive	inactive	inactive	inactive	inactive	212	inactive	inactive	inactive	inactive	IC50 (HeLa): 142 µM; inhibition (Punta Toro virus): inactive; inhibition (Human alphaherpesvirus 1): inactive; inhibition [11]: inactive; IC50 (NCI-H460): > 100 µM; inhibition (Human alphaherpesvirus 2): inactive; inhibition [12]: inactive; Activity [13]: inactive; IC50 (CCRF-CEM): 150 µM
CC(C)Cc1ccc(C(C)C(=O)NNC(=O)NCCc2ccccc2)cc1 (stereo unspecified)	inactive	inactive	inactive	inactive	inactive	23	inactive	inactive	33	26	inactive	inactive	inactive	inactive	inactive	180	inactive	inactive	inactive	inactive	IC50 (HeLa): ≥ 250 µM; inhibition (Punta Toro virus): inactive; inhibition (Human alphaherpesvirus 1): inactive; inhibition [11]: inactive; IC50 (NCI-H460): 51 µM; inhibition (Human alphaherpesvirus 2): inactive; inhibition [12]: inactive; Activity [13]: inactive; IC50 (CCRF-CEM): 148 µM
CC(C)Cc1ccc(C(C)C(=O)NN)cc1 (stereo unspecified)	inactive	inactive	inactive	inactive	inactive	> 100	inactive	8%	6	> 100	inactive	inactive	inactive	inactive	inactive	170	inactive	1%	inactive	inactive	IC50 (HeLa): 129 µM; inhibition (Punta Toro virus): inactive; inhibition (Human alphaherpesvirus 1): inactive; inhibition [11]: inactive; IC50 (NCI-H460): > 100 µM; inhibition (Human alphaherpesvirus 2): inactive; inhibition [12]: inactive; Activity [13]: inactive; IC50 (CCRF-CEM): 147 µM

— ChEMBL document CHEMBL2010803, “Novel NSAID 1-acyl-4-cycloalkyl/arylsemicarbazides and 1-acyl-5-benzyloxy/hydroxy carbamoylcarbazides as potential anticancer agents and antioxidants” (Eur J Med Chem, 2012)
